≈ marks a conversion by molar mass, not a printed value.
What was measured:
[1] = Inhibition of Escherichia coli topoisomerase IV ATPase activity
Escherichia coli [2] = assay: Antimicrobial activity against Escherichia coli W3110 after 18 to 20 hrs by broth microdilution; type: functional; conditions: K-12 substr. W3110
Procedure, shortened: (§1)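 Broth microdilution followed CLSI guidelines in Mueller Hinton broth. Inocula were grown 18–20 h at 35 °C on blood agar. Compound in DMSO was tested in doubling dilutions from 64 to 0.06 µg/mL, at 2% DMSO final. Plates were incubated 18–20 h and read at OD 620 nm. MIC was taken as the concentration giving >90% growth inhibition.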

Staphylococcus aureus = assay: Antimicrobial activity against methicillin-susceptible Staphylococcus aureus after 18 to 20 hrs by broth microdilution; type: functional; procedure, shortened: as §1
[3] = Fraction unbound in human plasma by LC/MS-MS analysis; type: ADME, cell-free
Procedure, shortened: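 Equilibrium dialysis: 10 µM compound was spiked into human plasma against phosphate buffer and rotated at 37 °C for 16 h. Plasma and buffer concentrations were quantified by LC/MS–MS with a C18 column and ESI MRM detection.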

Pseudomonas aeruginosa [4] = assay: Antimicrobial activity against Pseudomonas aeruginosa PAO1 after 18 to 20 hrs by broth microdilution; type: functional; procedure, shortened: as §1
[5] = Aqueous solubility of the compound; type: physicochemical; conditions: buffer
[6] = Partition co-efficient, log D of the compound at pH 7.4 by shake flask method; type: physicochemical; conditions: buffer
Procedure, shortened: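 Shake-flask method with 10 mM phosphate buffer pH 7.4 against n-octanol, shaken 1 h at 1200 rpm to equilibrium. Analysis was by LC/UV with MS confirmation.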

[7] = target: Voltage-gated inwardly rectifying potassium channel KCNH2 (Homo sapiens, UniProt Q12809); assay: Inhibition of human ERG by cell-based patch clamp method
Klebsiella pneumoniae = assay: Antimicrobial activity against Klebsiella pneumoniae after 18 to 20 hrs by broth microdilution; type: functional; procedure, shortened: as §1
Escherichia coli [8] = assay: Antimicrobial activity against Escherichia coli after 18 to 20 hrs by broth microdilution; type: functional; procedure, shortened: as §1
Pseudomonas aeruginosa [9] = assay: Antimicrobial activity against Pseudomonas aeruginosa clinical isolate after 18 to 20 hrs by broth microdilution; type: functional; procedure, shortened: as §1
[10] = target: Sodium-dependent noradrenaline transporter (Homo sapiens) (UniProt P23975); assay: Inhibition of NET (unknown origin) at 30 uM
[11] = target: Voltage-dependent T-type calcium channel subunit alpha-1H (Homo sapiens, UniProt O95180); assay: Inhibition of […] channel Cav3.2 (unknown origin)
Procedure, shortened: (§2)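 Automated IonWorks patch clamp was run on CHO or HEK cells expressing each channel. A channel-specific voltage pulse was applied before compound and again about 3 min after addition.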

[12] = target: Sodium-dependent serotonin transporter (Homo sapiens) (UniProt P31645); assay: Inhibition of SERT (unknown origin) at 30 uM
[13] = target: Potassium voltage-gated channel subfamily A member 5 (Homo sapiens, UniProt P22460); assay: Inhibition of potassium channel Kv1.5 (unknown origin); procedure, shortened: as §2
[14] = target: Voltage-dependent L-type calcium channel subunit alpha-1C (Homo sapiens, UniProt Q13936); assay: Inhibition of […] channel Cav1.2 (unknown origin); procedure, shortened: as §2
[15] = target: T1, Potassium voltage-gated channel subfamily KQT member 1 (Homo sapiens, UniProt P51787); assay: Inhibition of potassium channel IKs (unknown origin); procedure, shortened: as §2
T1 sequence (P51787 whole entry): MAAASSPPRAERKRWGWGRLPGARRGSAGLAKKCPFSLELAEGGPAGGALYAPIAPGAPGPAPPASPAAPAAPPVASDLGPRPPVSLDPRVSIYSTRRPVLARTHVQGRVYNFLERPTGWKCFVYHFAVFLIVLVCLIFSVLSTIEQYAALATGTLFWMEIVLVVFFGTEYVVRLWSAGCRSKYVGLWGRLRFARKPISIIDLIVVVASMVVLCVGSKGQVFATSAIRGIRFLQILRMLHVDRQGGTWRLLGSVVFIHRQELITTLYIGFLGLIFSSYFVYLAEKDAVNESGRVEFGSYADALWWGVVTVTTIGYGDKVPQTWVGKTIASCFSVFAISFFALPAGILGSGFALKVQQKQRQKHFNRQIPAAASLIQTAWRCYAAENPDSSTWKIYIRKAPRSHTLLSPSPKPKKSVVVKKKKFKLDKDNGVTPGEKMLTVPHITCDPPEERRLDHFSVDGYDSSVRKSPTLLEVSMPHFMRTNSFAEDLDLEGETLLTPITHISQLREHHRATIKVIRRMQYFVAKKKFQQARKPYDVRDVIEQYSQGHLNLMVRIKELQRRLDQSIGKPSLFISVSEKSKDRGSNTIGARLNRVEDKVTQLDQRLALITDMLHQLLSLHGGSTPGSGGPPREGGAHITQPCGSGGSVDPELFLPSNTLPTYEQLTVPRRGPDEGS

[16] = target: Sodium channel protein type 5 subunit alpha (Homo sapiens, UniProt Q14524); assay: Inhibition of […] channel Nav1.5 (unknown origin); procedure, shortened: as §2
[17] = AUC in rat at 10 mg/kg, iv; type: ADME, organism-based; parameters: dose 10 mg/kg, route intravenous; conditions: plasma
Procedure, shortened: (§3)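 Male rats (Wistar Han) and Beagle dogs received 10 mg/kg as a 15 min iv infusion. Serial 200 µL whole-blood samples were taken from 0 to 24 h. Plasma levels were measured by LC–MS/MS against a standard curve after methanol protein precipitation. Parameters were estimated non-compartmentally.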

[18] = Clearance in rat at 10 mg/kg, iv; type: ADME, organism-based; parameters: dose 10 mg/kg, route intravenous; conditions: in vivo; procedure, shortened: as §3
[19] = Clearance in beagle dog at 10 mg/kg, iv; type: ADME, organism-based, Canis lupus familiaris; parameters: dose 10 mg/kg, route intravenous; conditions: in vivo; procedure, shortened: as §3
[20] = Half life in rat at 10 mg/kg, iv; type: ADME, organism-based; parameters: dose 10 mg/kg, route intravenous; conditions: in vivo; procedure, shortened: as §3
[21] = Half life in beagle dog at 10 mg/kg, iv; type: ADME, organism-based, Canis lupus familiaris; parameters: dose 10 mg/kg, route intravenous; conditions: in vivo; procedure, shortened: as §3
[22] = target: 5-hydroxytryptamine receptor 4 (Homo sapiens) (UniProt Q13639); assay: Inhibition of 5-HT4 receptor (unknown origin) at 30 uM
[23] = Volume of distribution in beagle dog at 10 mg/kg, iv; type: ADME, organism-based, Canis lupus familiaris; parameters: dose 10 mg/kg, route intravenous; conditions: in vivo; procedure, shortened: as §3
[24] = Volume of distribution in rat at 10 mg/kg, iv; type: ADME, organism-based; parameters: dose 10 mg/kg, route intravenous; conditions: in vivo; procedure, shortened: as §3
[25] = AUC in beagle dog at 10 mg/kg, iv; type: ADME, organism-based, Canis lupus familiaris; parameters: dose 10 mg/kg, route intravenous; conditions: plasma; procedure, shortened: as §3

Chain of Voltage-gated inwardly rectifying potassium channel KCNH2 (Q12809 whole entry): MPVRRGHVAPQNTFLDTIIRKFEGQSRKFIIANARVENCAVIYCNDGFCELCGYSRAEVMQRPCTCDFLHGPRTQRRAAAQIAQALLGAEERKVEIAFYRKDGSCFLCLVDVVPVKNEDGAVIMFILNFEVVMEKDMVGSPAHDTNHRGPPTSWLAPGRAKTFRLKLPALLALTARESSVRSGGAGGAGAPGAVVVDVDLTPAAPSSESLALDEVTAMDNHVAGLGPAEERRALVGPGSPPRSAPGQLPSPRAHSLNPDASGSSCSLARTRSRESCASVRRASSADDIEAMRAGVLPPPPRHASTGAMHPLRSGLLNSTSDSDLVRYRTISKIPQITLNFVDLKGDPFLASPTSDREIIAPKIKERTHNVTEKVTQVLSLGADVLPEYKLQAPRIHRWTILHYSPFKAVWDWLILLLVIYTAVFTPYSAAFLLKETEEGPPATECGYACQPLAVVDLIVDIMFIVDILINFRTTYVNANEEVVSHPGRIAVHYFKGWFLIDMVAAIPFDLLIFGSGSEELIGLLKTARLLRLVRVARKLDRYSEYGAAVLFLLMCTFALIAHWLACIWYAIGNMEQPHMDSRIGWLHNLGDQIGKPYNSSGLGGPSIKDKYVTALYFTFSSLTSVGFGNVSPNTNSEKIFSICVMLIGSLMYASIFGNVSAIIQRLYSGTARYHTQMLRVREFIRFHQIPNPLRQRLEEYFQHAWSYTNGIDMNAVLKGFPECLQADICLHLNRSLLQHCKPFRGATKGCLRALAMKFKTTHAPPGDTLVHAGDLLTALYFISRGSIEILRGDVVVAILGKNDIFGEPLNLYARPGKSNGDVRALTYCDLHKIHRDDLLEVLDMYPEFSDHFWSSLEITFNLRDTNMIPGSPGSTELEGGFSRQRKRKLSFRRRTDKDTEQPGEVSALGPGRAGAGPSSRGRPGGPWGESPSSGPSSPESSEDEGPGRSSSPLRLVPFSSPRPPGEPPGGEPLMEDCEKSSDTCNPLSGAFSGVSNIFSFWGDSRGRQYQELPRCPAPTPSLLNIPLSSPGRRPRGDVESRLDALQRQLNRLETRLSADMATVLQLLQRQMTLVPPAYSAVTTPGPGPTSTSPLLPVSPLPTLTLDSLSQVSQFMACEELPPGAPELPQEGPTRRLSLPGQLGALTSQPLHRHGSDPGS
Chain of Sodium-dependent noradrenaline transporter (Homo sapiens) (P23975 whole entry): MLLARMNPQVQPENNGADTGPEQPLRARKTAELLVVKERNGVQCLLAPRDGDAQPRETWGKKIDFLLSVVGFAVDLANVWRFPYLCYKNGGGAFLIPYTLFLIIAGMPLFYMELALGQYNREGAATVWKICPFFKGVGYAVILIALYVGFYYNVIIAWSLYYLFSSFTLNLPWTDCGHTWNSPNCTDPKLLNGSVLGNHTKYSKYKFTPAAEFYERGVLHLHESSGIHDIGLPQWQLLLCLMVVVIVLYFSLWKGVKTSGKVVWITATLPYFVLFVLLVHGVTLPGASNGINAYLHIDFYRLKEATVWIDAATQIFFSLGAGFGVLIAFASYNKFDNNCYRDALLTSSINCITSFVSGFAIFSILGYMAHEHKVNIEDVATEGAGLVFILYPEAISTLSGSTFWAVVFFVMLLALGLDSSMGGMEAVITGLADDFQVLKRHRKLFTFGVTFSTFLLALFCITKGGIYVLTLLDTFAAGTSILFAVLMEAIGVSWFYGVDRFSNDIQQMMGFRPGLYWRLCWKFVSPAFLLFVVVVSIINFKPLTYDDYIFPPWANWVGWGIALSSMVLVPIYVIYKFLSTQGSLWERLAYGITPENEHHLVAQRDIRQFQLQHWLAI
Chain of Potassium voltage-gated channel subfamily A member 5 (P22460 whole entry): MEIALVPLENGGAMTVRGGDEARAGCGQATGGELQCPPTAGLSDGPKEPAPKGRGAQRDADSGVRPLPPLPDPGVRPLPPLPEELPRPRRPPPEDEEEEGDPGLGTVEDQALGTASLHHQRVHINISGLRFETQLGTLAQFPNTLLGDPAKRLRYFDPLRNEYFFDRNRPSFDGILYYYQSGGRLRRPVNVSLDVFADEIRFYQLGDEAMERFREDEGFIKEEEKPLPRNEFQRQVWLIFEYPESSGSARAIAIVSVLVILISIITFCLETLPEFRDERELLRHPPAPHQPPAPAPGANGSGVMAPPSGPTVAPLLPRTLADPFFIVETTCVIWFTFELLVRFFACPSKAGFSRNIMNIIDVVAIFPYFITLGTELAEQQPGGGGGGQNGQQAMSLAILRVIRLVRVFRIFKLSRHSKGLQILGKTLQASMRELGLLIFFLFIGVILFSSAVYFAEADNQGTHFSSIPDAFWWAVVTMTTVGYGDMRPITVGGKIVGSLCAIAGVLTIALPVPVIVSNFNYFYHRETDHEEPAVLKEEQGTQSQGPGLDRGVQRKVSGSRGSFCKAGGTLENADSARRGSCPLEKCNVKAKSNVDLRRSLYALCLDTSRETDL
Chain of Sodium-dependent serotonin transporter (Homo sapiens) (P31645 whole entry, looked up): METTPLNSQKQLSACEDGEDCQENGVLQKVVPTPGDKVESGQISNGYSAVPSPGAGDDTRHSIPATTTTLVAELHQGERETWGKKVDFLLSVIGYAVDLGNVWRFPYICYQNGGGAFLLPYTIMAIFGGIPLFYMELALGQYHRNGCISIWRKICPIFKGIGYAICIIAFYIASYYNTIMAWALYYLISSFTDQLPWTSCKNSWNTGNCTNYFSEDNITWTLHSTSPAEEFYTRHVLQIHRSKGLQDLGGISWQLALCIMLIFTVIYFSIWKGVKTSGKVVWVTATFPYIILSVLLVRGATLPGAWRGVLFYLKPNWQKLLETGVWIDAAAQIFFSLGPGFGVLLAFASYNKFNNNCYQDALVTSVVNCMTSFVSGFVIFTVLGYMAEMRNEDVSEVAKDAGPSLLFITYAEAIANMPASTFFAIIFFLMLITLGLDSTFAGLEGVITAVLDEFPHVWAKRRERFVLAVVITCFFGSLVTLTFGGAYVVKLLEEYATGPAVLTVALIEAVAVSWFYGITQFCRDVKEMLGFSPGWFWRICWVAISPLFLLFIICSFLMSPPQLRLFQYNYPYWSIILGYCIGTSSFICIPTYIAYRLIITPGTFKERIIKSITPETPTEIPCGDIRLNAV
Chain of 5-hydroxytryptamine receptor 4 (Homo sapiens) (Q13639 whole entry): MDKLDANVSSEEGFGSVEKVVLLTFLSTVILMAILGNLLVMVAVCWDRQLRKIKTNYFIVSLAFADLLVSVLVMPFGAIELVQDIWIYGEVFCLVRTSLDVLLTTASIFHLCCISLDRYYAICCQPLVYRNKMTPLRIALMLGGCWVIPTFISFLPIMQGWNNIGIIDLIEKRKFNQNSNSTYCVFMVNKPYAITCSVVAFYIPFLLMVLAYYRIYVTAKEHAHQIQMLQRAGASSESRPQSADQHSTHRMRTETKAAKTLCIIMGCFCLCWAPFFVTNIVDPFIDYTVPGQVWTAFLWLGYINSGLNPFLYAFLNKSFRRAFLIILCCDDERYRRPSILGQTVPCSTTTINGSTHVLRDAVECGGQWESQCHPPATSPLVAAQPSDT

Row | SMILES | IC50 [1] | MIC90 (Escherichia coli [2]) | MIC90 (Staphylococcus aureus) | fraction unbound [3] | MIC90 (Pseudomonas aeruginosa [4]) | solubility [5] | logD [6] | IC50 [7] | further results
1 | Cc1cc(=O)n(C[C@H](N)[C@H]2CC[C@H](NCc3ccc4c(n3)NC(=O)CO4)CC2)c2cc(F)ccc12 | 3 nM | 0.5 µg/mL (≈ 1.04 µM) | 1 µg/mL (≈ 2.09 µM) | 0.64 | 0.5 µg/mL (≈ 1.04 µM) | > 333 µM | -0.05 |  | 
2 | COc1cc2c(cc1F)ncc(=O)n2C[C@H](N)[C@H]1CC[C@H](NCc2ncc3c(n2)NC(=O)CO3)CC1 | 4 nM | 2 µg/mL (≈ 4.02 µM) | 4 µg/mL (≈ 8.04 µM) | 0.56 | 2 µg/mL (≈ 4.02 µM) | > 333 µM | -0.42 | > 333000 nM | 
3 | COc1ccc2ncc(=O)n(C[C@H](N)[C@H]3CC[C@H](NCc4ccc5c(n4)NC(=O)CO5)CC3)c2c1 | 1 nM | 0.5 µg/mL (≈ 1.04 µM) | 1 µg/mL (≈ 2.09 µM) | 0.7 | 0.5 µg/mL (≈ 1.04 µM) | > 333 µM | -0.36 | > 333000 nM | 
4 | N[C@@H](Cn1c(=O)cnc2ccc(F)cc21)[C@H]1CC[C@H](NCc2ccc3c(n2)NC(=O)CO3)CC1 | 28 nM | < 0.06 µg/mL | 1 µg/mL (≈ 2.14 µM) | 0.7 | 0.25 µg/mL (≈ 0.536 µM) | > 333 µM | -0.41 | 174000 nM | 
5 | CNC(Cn1c(=O)cnc2cc(F)c(OC)cc21)[C@H]1CC[C@H](NCc2ncc3c(n2)NC(=O)CO3)CC1 (mixture of isomers) | 39 nM | 16 µg/mL (≈ 31.3 µM) | 64 µg/mL (≈ 125 µM) |  | > 64 µg/mL | > 333 µM |  |  | 
6 | Cc1cc(=O)n(C[C@H](N)[C@H]2CC[C@H](NCc3ncc4c(n3)NC(=O)CO4)CC2)c2cc(F)ccc12 | 2 nM | 0.5 µg/mL (≈ 1.04 µM) | 4 µg/mL (≈ 8.32 µM) | 0.66 | 2 µg/mL (≈ 4.16 µM) | > 333 µM | 0.06 | > 333000 nM | 
7 | C[C@H]1COc2c(N3CCN(C)CC3)c(F)cc3c(=O)c(C(=O)O)cn1c23.C[C@H]1COc2c(N3CCN(C)CC3)c(F)cc3c(=O)c(C(=O)O)cn1c23.O [LEVOFLOXACIN] |  |  |  |  |  |  |  |  | MIC90 (Klebsiella pneumoniae): 64 µg/mL; MIC90 (Escherichia coli [8]): 16 µg/mL; MIC90 (Pseudomonas aeruginosa [9]): 16 µg/mL
8 | COc1ccc2ncc(=O)n(CC(N)C3(F)CCC(NCc4ccc5c(n4)NC(=O)CO5)CC3)c2c1 (racemic) | 5 nM | 2 µg/mL (≈ 4.03 µM) | 0.5 µg/mL (≈ 1.01 µM) | 0.68 | 8 µg/mL (≈ 16.1 µM) | > 333 µM | 0.25 | > 33000 nM | 
9 | N[C@@H](Cn1c(=O)ccc2ncc(F)cc21)[C@H]1CC[C@H](NCc2ccc3c(n2)NC(=O)CO3)CC1 | 34 nM | 1 µg/mL (≈ 2.14 µM) | 16 µg/mL (≈ 34.3 µM) |  | 2 µg/mL (≈ 4.29 µM) | > 333 µM | -1.02 | > 100000 nM | 
10 | COc1ccc2ncc(=O)n(CC[C@]3(N)CC[C@H](NCc4ccc5c(n4)NC(=O)CO5)CC3)c2c1 | 2 nM | 1 µg/mL (≈ 2.09 µM) | 2 µg/mL (≈ 4.18 µM) |  | 8 µg/mL (≈ 16.7 µM) | > 333 µM |  |  | 
11 | COc1cnc2ccc(=O)n(C[C@@H](N)[C@H]3CC[C@H](NCc4ccc5c(n4)NC(=O)CO5)CC3)c2c1 | 33 nM | 8 µg/mL (≈ 16.7 µM) | 128 µg/mL (≈ 267 µM) | > 0.7 | 16 µg/mL (≈ 33.4 µM) | > 333 µM | -0.84 | > 100000 nM | 
12 | COc1cnc2ccc(=O)n(C[C@H](N)[C@H]3CC[C@H](NCc4ccc5c(n4)NC(=O)CO5)CC3)c2c1 | 2 nM | 0.5 µg/mL (≈ 1.04 µM) | 8 µg/mL (≈ 16.7 µM) | 0.78 | 1 µg/mL (≈ 2.09 µM) | > 333 µM | -0.86 | > 333000 nM | MIC90 (Klebsiella pneumoniae): 8 µg/mL (≈ 16.7 µM); inhibition [10]: 52%; IC50 [11]: > 333000 nM; inhibition [12]: 32%; IC50 [13]: > 333000 nM; IC50 [14]: > 333000 nM; IC50 [15]: > 333000 nM; MIC90 (Escherichia coli [8]): 0.5 µg/mL (≈ 1.04 µM); IC50 [16]: > 333000 nM; AUC [17]: 3900 ng·h/mL; clearance [18]: 47 mL/min/kg; clearance [19]: 14 mL/min/kg; half-life [20]: 9 h; half-life [21]: 8 h; inhibition [22]: 32%; Vd [23]: 2.7 L/kg; Vd [24]: 13 L/kg; MIC90 (Pseudomonas aeruginosa [9]): 4 µg/mL (≈ 8.36 µM); AUC [25]: 3800 ng·h/mL
13 | COc1ccc2ncc(=O)n(C[C@H](N)[C@H]3CC[C@H](NCc4ncc5c(n4)NC(=O)CO5)CC3)c2c1 | 2 nM | 0.2 µg/mL (≈ 0.417 µM) | 1 µg/mL (≈ 2.09 µM) | 0.6 | 0.5 µg/mL (≈ 1.04 µM) | > 333 µM | -0.48 | > 333000 nM | 
14 | COc1ccc2ccc(=O)n(C[C@H](N)[C@H]3CC[C@H](NCc4ncc5c(n4)NC(=O)CO5)CC3)c2c1 | 5 nM | 0.5 µg/mL (≈ 1.04 µM) | 8 µg/mL (≈ 16.7 µM) | 0.71 | 2 µg/mL (≈ 4.18 µM) | > 333 µM | -0.54 | > 100000 nM | 

Reference: ChEMBL document CHEMBL3352316, “Optimization of physicochemical properties and safety profile of novel bacterial topoisomerase type II inhibitors (NBTIs) with activity against Pseudomonas aeruginosa” (Bioorg Med Chem, 2014)
